Source: ChEMBL document CHEMBL4368903, “Identification of GSK3186899/DDD853651 as a Preclinical Development Candidate for the Treatment of Visceral Leishmaniasis” (J Med Chem, 2019)
Converted amounts (≈) assume the structure as drawn.

How the values were obtained:
[1] = test system: Leishmania donovani; test: Antileishmanial activity against Leishmania donovani LV9 amastigotes infected in BALB/c mouse assessed as suppression of parasite load within liver at 100 mg/kg, po administered bid for 5 days relative to control; assay type: functional
In short: (§1)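 Female BALB/c mice, 5 per group, infected i.v. with about 2×10^7 L. donovani LV9 amastigotes harvested from infected hamster spleen. Oral dosing starts day 7 post-infection, in 0.5% HPMC/0.4% Tween 80/0.5% benzyl alcohol, or 10% DMSO/60% PEG400/30% water for the 5-day 50 mg/kg regimen. Dosing solutions made fresh daily. Killed day 14 (5-day) or 19 (10-day). Liver smears give LDU (amastigotes/500 nucleated cells × organ weight). Mean LDU compared with vehicle control gives % suppression.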

[2] = Intrinsic clearance in human liver microsomes at 0.5 uM after 3 to 30 mins in presence of NADPH by UPLC-MS/MS analysis; assay type: ADME, Microsome
In short: (§2)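 0.5 μM compound with female CD1 mouse or human liver microsomes, started with excess NADPH in 50 mM potassium phosphate pH 7.4. Aliquots at 0, 3, 6, 9, 15 and 30 min quenched in acetonitrile with internal standard. UPLC-MS/MS; rate constant from exponential decay of compound/IS ratio. Verapamil as positive control.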

[3] = test system: Leishmania donovani; test: Antileishmanial activity against Leishmania donovani LV9 amastigotes infected in BALB/c mouse assessed as suppression of parasite load within liver at 25 mg/kg, po administered bid for 10 days relative to control; assay type: functional; in short: as §1
[4] = Mean AUClast in Sprague-Dawley rat at 300 mg/kg, po measured up to 24 hrs by UPLC-MS/MS analysis; assay type: ADME, organism-based; design: dose 300 mg/kg, time < 24 hr, route oral; conditions: in vivo
In short: (§3)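 Male Sprague–Dawley rats (n=3) given oral gavage as 1% methylcellulose suspension at 10, 100 or 300 mg/kg. Tail-vein blood at 0.25–24 h into K-EDTA, diluted in 0.1N Hepes and stored at −20 °C. Protein precipitation, then LC-MS/MS (range 2.90–2860 ng/mL). AUC0–t by linear up-log down trapezoidal rule.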

[5] = test system: Leishmania donovani; test: Antileishmanial activity against Leishmania donovani LV9 amastigotes infected in BALB/c mouse assessed as suppression of parasite load within liver at 10 mg/kg, po administered bid for 10 days relative to control; assay type: functional; in short: as §1
[6] = test system: Leishmania donovani; test: Antileishmanial activity against Leishmania donovani LV9 amastigotes infected in BALB/c mouse assessed as suppression of parasite load within liver at 50 mg/kg, po administered bid for 10 days relative to control; assay type: functional; in short: as §1
[7] = Kinetic aqueous solubility of the compound in phosphate buffer at pH 7.4 by CLND assay; assay type: physicochemical; conditions: phosphate buffer, read-out: Kinetic_solubility
In short: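 From 10 mM DMSO stock diluted 1:20 into pH 7.4 PBS, equilibrated 1 h at RT, filtered. Filtrate quantified by calibrated flow-injection CLND. Dynamic range 1–500 μM.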

[8] = Fraction unbound in CD1 mouse plasma at 10 ug/ml after 15 mins by UPLC-MS/MS analysis; assay type: ADME, cell-free
[9] = Mean AUClast in Sprague-Dawley rat at 10 mg/kg, po measured up to 24 hrs by UPLC-MS/MS analysis; assay type: ADME, organism-based; design: dose 10 mg/kg, time < 24 hr, route oral; conditions: in vivo; in short: as §3
[10] = test system: THP-1; test: Cytotoxicity against human THP1 cells; assay type: cell-based
[11] = Fraction unbound in human plasma at 10 ug/ml after 15 mins by UPLC-MS/MS analysis; assay type: ADME, cell-free
[12] = Intrinsic clearance in CD1 mouse liver microsomes at 0.5 uM after 3 to 30 mins in presence of NADPH by UPLC-MS/MS analysis; assay type: ADME, Microsome; in short: as §2
[13] = test system: HepG2; test: Cytotoxicity against human HepG2 cells; assay type: cell-based
[14] = test system: Leishmania donovani; test: Antileishmanial activity against Leishmania donovani […] in human THP1 cells by intramacrophage assay; assay type: functional, organism-based; conditions: Leishmania donovani, THP-1
[15] = Solubility of compound in fasted simulated intestinal fluid at 1 mg after 4 hrs by HPLC-UV analysis; assay type: physicochemical; conditions: fasted simulated intestinal fluid
In short: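 1 mg solid shaken in 1 mL FaSSIF (3 mM sodium taurocholate, 0.75 mM lecithin, phosphate buffer pH 6.5) at 900 rpm for 4 h at room temperature, then filtered. Supernatant quantified by HPLC-UV against single-point DMSO calibration. Range 1–1000 μg/mL.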

[16] = Mean AUClast in Sprague-Dawley rat at 100 mg/kg, po measured up to 24 hrs by UPLC-MS/MS analysis; assay type: ADME, organism-based; design: dose 100 mg/kg, time < 24 hr, route oral; conditions: in vivo; in short: as §3

CLH [2]: 1.8 mL/min/g
AUC(0-t) at 24 h [4]: 2380 ng·h/mL
solubility kinetic [7]: 328 µM (≈ 144 µg/mL)
fraction unbound at 0.25 h, 10 ug/ml [8]: 0.37
AUC(0-t) at 24 h [9]: 162 ng·h/mL
fraction unbound at 0.25 h, 10 ug/ml [11]: 0.33
CLH [12]: 0.9 mL/min/g
EC50 [14]: 0.501 µM
solubility at 4 h [15]: 9 µg/mL (≈ 20.6 µM)
AUC(0-t) at 24 h [16]: 2960 ng·h/mL
Compound: CC(C)CS(=O)(=O)N[C@H]1CC[C@H](Nc2ncc3c(N4CCOCC4)n[nH]c3n2)CC1
Activity [1]: 94%
Activity [3]: 74%
Activity [5]: 36%
Activity [6]: 97%
EC50 [10]: > 50.1 µM
EC50 [13]: > 100 µM
